Data set [1] in a line: Aqueous solubility of the compound at pH 5. It counts as physicochemical. The settings on record: aqueous medium.
Data set [2] deals with Cryptococcus neoformans. As to the kind of experiment: Antifungal activity against wild type fluconazole-sensitive Cryptococcus neoformans serotype A H99 at pH 5 measured over 4 days. It counts as functional, organism-based. The settings on record: var grubii H99 , 96 h. The method in brief: (§1)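 YPD-grown exponential-phase yeasts, hemacytometer-counted, diluted into RPMI buffered to pH 7.0 with 25 mM HEPES (or pH 5.0 with […] for pH comparison) at 2 x 10^3 per well; two-fold series 40 to 0.078 µM, 37 °C, agitated twice daily. A595 followed over 4 days versus DMSO controls; day-3 turbidity fitted by 4-parameter regression for IC50; MIC = growth ≤10% of untreated.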

Data set [3] in a line: Ratio of aqueous solubility at pH 5 to aqueous solubility at pH 7. It counts as physicochemical. The settings on record: buffer.
Data set [4] is described as follows: Therapeutic index, ratio of IC50 for mouse P388D1 cells to IC50 for wild type Cryptococcus neoformans serotype A H99. The settings on record: read-out: Ratio IC50. It counts as toxicity. In outline: (§2)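 Ratio of P388D1 IC50 (72 h resazurin viability, 80 to 0.3 µM) to yeast IC50 from RPMI/HEPES pH 7.0 broth dilution with A595 turbidity and 4-parameter regression.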

Data set [5] concerns Histoplasma capsulatum. In words: Fungistatic activity against Histoplasma capsulatum OSU76 after 2 to 24 hrs by colony forming assay. It counts as functional, organism-based.
Data set [6] has as its system Cryptococcus neoformans. In words: Antifungal activity against wild type fluconazole-sensitive Cryptococcus neoformans serotype A H99 at pH 7 measured over 4 days. The settings on record: var grubii H99 , 96 h. It counts as functional, organism-based. The method in brief: as §1
For data set [7], the system named is Cryptococcus neoformans. In words: Antifungal activity against fluconazole-resistant Cryptococcus neoformans serotype A MRL862 harboring erg11 mutant measured over 4 days. It counts as functional, organism-based. The settings on record: MRL862, 96 h. In outline:
as §1

In the next data set the test system is P388D1. In words: Cytotoxicity against mouse P388D1 cells assessed as reduction in cell viability after 72 hrs by resazurin-based fluorescence assay. The settings on record: P388D1, 72 h. In outline:
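P388D1 cells in Ham's F-12 + 10% FBS + 2 mM L-glutamine seeded at 5 x 10^3 per well, adhered overnight, exposed to compounds 80 to 0.3 µM for 72 h. Viability read as resorufin fluorescence (530/590 nm) after 0.1 mM resazurin, pre-saturation time points, versus untreated cells; three biological replicates; IC50 by non-linear regression.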

The subject of data set [8] is Cryptococcus neoformans. In words: Antifungal activity against fluconazole-resistant Cryptococcus neoformans serotype A TES9 harboring erg11 mutant measured over 4 days. It counts as functional, organism-based. The settings on record: TES9, 96 h. In outline: as §1
For data set [9], the system named is Histoplasma capsulatum. In words: Antifungal activity against Histoplasma capsulatum G217B ATCC 26032 at pH 7 measured over 5 days. It counts as functional, organism-based. The settings on record: G217B ATCC 26032, 120 h. In outline:
(§3)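 Yeasts pre-grown in HMM (37 °C, 5% CO2) to exponential phase, counted by hemacytometer, diluted into RPMI buffered with 25 mM HEPES (pH 7.0) or 25 mM MOPS (pH 5.0) at 5 x 10^5 per well; two-fold dilutions 40 to 0.078 µM, 37 °C, agitated twice daily. A595 read over 5 days, normalized to DMSO controls; 4-day data fitted by 4-parameter regression for IC50; MIC = ≤10% growth.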

A short description of data set [10]: Aqueous solubility of the compound at pH 7. The settings on record: aqueous medium. It counts as physicochemical.
Data set [11] can be described thus: Therapeutic index, ratio of IC50 for mouse P388D1 cells to IC50 for Histoplasma capsulatum OSU76. It counts as toxicity. The settings on record: read-out: Ratio IC50.
Data set [12] concerns Histoplasma capsulatum. As to the kind of experiment: Antifungal activity against RFP expressing Histoplasma capsulatum infected in LacZ-expressing mouse P388D1 cells incubated for 6 days measured daily by fluorescence assay. It counts as functional, organism-based. The settings on record: for MIC: 144 h; for IC50: P388D1, 144 h. The method in brief:
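LacZ-expressing P388D1 macrophages (3x10^4 per well, adhered 3 h) infected with RFP Histoplasma yeasts at MOI 1:2 for 3 h, medium replaced with F-12 + 10% serum, overnight at 37 °C, then compound gradient added for 6 days. RFP fluorescence (530/590 nm) read daily; day-4 values relative to untreated infected cells fitted by non-linear regression; triplicate.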

Data set [13] concerns Cryptococcus neoformans. In words: Antifungal activity against wild-type fluconazole-sensitive Cryptococcus neoformans serotype D B3501 measured over 4 days. It counts as functional, organism-based. The settings on record: B3501, 96 h. The method in brief:
as §1

Data set [14] can be described thus: Therapeutic index, ratio of IC50 for mouse P388D1 cells to IC50 for Histoplasma capsulatum G217B ATCC 26032. It counts as toxicity. The settings on record: read-out: Ratio IC50. The method in brief:
as §2

Data set [15] has as its system Histoplasma capsulatum. In words: Antifungal activity against Histoplasma capsulatum G217B ATCC 26032 at pH 5 measured over 5 days. It counts as functional, organism-based. The settings on record: G217B ATCC 26032, 120 h. In outline: as §3
For data set [16], the system named is Cryptococcus neoformans. As to the kind of experiment: Antifungal activity against Cryptococcus neoformans TDY271 after 72 hrs by microdilution assay. It counts as functional, organism-based. The settings on record: TDY271, 72 h.

Each structure is given as a SMILES string. Values after ≈ are worked out from the molar mass of the structure shown.

In the case of `O=C(Nc1ncc(Cc2cccc3ccccc23)s1)C1CCCCC1`, the solubility in data set [1] and in data set [10] was 4 µg/mL (≈ 11.4 µM) throughout. For the same compound, the IC50 (commonly the concentration that inhibits the measured activity by half) in the data set on Cryptococcus neoformans [2] was 3.04 µM; in the data set on Histoplasma capsulatum [5], 0.87 µM; with Cryptococcus neoformans [6] it was 0.67 µM; in the data set with Cryptococcus neoformans [7], 0.23 µM; with P388D1, greater than 40 µM; in the data set on Cryptococcus neoformans [8], 0.2 µM. The IC50 in the data set with Histoplasma capsulatum [9] came out at 0.48 µM; with Histoplasma capsulatum [12], 1.26 µM; with Cryptococcus neoformans [13], 0.18 µM; in the data set with Histoplasma capsulatum [15], 6.75 µM; in the data set with Cryptococcus neoformans [16], 1.25 µM. The MIC90 (as a rule, an inhibitory concentration at the 90% level, which refers to growth in some studies and to a panel of isolates in others) is 5 µM (≈ 1.75 µg/mL) with Cryptococcus neoformans [2]; 1.25 µM (≈ 0.438 µg/mL) in the data set on Cryptococcus neoformans [6]; 0.63 µM (≈ 0.221 µg/mL) with Cryptococcus neoformans [7]; 0.63 µM (≈ 0.221 µg/mL) against Cryptococcus neoformans [8]; 1.25 µM (≈ 0.438 µg/mL) against Histoplasma capsulatum [9]; 0.63 µM (≈ 0.221 µg/mL) with Cryptococcus neoformans [13]. In the data set with Histoplasma capsulatum [15], the MIC90 stood at 10 µM (≈ 3.5 µg/mL). Further, in data set [3], the Ratio is recorded as 1. The selectivity ratio in data set [4] was greater than 60; in [11], 63; in data set [14], greater than 83. Moreover, in the data set with Histoplasma capsulatum [12], the MIC (commonly the smallest concentration in the dilution series that meets the test's criterion for growth inhibition) came to 2.5 µM (≈ 0.876 µg/mL).

As for `O=C(Nc1ncc(Cc2cccnc2)s1)C1CCCCC1`, the solubility (usually the dissolved amount per volume that the medium holds) in data set [1] was determined as 590 µg/mL (≈ 1960 µM); in [10], 340 µg/mL (≈ 1130 µM). The IC50 in the data set on Cryptococcus neoformans [2], in the data set on Cryptococcus neoformans [6], in the data set with Histoplasma capsulatum [9] and in the data set with Histoplasma capsulatum [15] was greater than 20 µM each time. In addition, the MIC90 with Cryptococcus neoformans [2] and with Histoplasma capsulatum [15] was greater than 40 µM in each case. The Ratio in data set [3] was determined as 1.7.

On to `O=C(Nc1ncc(Cc2cccc3sccc23)s1)C1CCCCC1`, for which the selectivity ratio in data set [4] was greater than 108; in [14], greater than 200. The IC50 with Cryptococcus neoformans [6] was 0.21 to 0.37 µM; in the data set with Cryptococcus neoformans [7] it was 0.13 µM; with P388D1, greater than 40 µM; in the data set with Cryptococcus neoformans [8], 0.19 µM; in the data set on Histoplasma capsulatum [9] it was 0.2 µM; with Histoplasma capsulatum [12], 1.21 µM. This compound also returned an IC50 in the data set with Cryptococcus neoformans [13] of 0.16 µM. The MIC90 with Cryptococcus neoformans [6] was 0.63 to 1.25 µM (≈ 0.225 to 0.446 µg/mL); against Cryptococcus neoformans [7] it was 0.31 µM (≈ 0.111 µg/mL); in the data set on Cryptococcus neoformans [8] it was 0.31 µM (≈ 0.111 µg/mL); in the data set with Histoplasma capsulatum [9], 0.31 µM (≈ 0.111 µg/mL); against Cryptococcus neoformans [13], 0.63 µM (≈ 0.225 µg/mL). The compound further yielded an MIC in the data set with Histoplasma capsulatum [12] of 2.5 µM (≈ 0.891 µg/mL).

As for `O=C(Nc1ncc(Cc2ccnc3ccccc23)s1)C1CCCCC1`, the solubility in data set [1] was found to be 130 µg/mL (≈ 370 µM); in [10], 70 µg/mL (≈ 199 µM). The IC50 in the data set with Cryptococcus neoformans [2] was 4.29 µM; in the data set on Cryptococcus neoformans [6], 3.24 µM; with P388D1 it was 13.9 µM; in the data set with Histoplasma capsulatum [9] it was 3.05 µM; in the data set on Histoplasma capsulatum [15], 16.8 µM. Besides, the MIC90 in the data set on Cryptococcus neoformans [2] is 10 µM (≈ 3.51 µg/mL); in the data set with Histoplasma capsulatum [15] it was 40 µM (≈ 14.1 µg/mL). Also, the Ratio in [3] was found to be 1.9. The selectivity ratio in data set [4] and in data set [14] was 5 in each case.

On to `O=C(CCC1CCCCC1)Nc1ncc(Cc2ccccn2)s1`, for which the values for the solubility in data set [1] and in [10] were 60 µg/mL (≈ 182 µM) and 40 µg/mL (≈ 121 µM), respectively. Also, the IC50 in the data set on Cryptococcus neoformans [2] is greater than 20 µM; in the data set on Cryptococcus neoformans [6] it was greater than 20 µM; in the data set with P388D1, greater than 40 µM; with Histoplasma capsulatum [9], 8.09 µM; with Histoplasma capsulatum [15] it was greater than 20 µM. Besides, the MIC90 against Cryptococcus neoformans [2] is greater than 40 µM; with Histoplasma capsulatum [9] it was 20 µM (≈ 6.59 µg/mL); in the data set on Histoplasma capsulatum [15], greater than 40 µM. In data set [3], the Ratio amounted to 1.5. Moreover, in data set [14], the selectivity ratio is greater than 5.

These data come from ChEMBL document CHEMBL4219175, “Synthesis and biological evaluation of aminothiazoles against Histoplasma capsulatum and Cryptococcus neoformans” (Bioorg Med Chem, 2018).
